Common to all, as to assay type: functional
One assay deals with HT-29. Put plainly: Antineoplastic cytotoxicity against human HT29 cells after 72 hrs by SRB method. Conditions: HT-29, 72 h. The method, boiled down: (§1)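 Cells seeded at 5 × 10^3 per well in RPMI and left to attach for 18 h in drug-free medium. Compounds were then added in DMSO/H2O (3:7) and exposed for 72 h. Cells were fixed with cold 50% TCA for 60 min at 4 °C and stained with 0.4% SRB in 1% acetic acid for 10 min at rt. Bound dye was solubilised in Tris and read at 490 nm. GI50 from 100×[(T−T0)/(C−T0)]=50.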

The next assay concerns A549. Put plainly: Antineoplastic cytotoxicity against human A549 cells after 72 hrs by SRB method. Conditions: A549, 72 h. The method, boiled down:
as §1
A general note: Sulforhodamine B stains cellular protein and so reports cell mass.

Assay [1] in a line: Antineoplastic cytotoxicity against human MEL28 cells after 72 hrs by SRB method. The note with it: SK-MEL-28, 72 h. Put shortly: as §1

The term GI50 denotes the concentration giving 50% growth inhibition. For the compound `C=C1CC[C@@H]2[C@](C)(CCC[C@]2(C)C(=O)O)[C@H]1CCc1ccc2c(c1)C(=O)C=CC2=O`, the GI50 is 5.7 µM with HT-29, more than 7.4 µM in the assay with A549 and 5.7 µM in assay [1].
Consider `C=C1CC[C@@H]2[C@](C)(CCC[C@]2(C)C(=O)OC)[C@H]1/C=C/c1ccc2c(OC)ccc(OC)c2c1`, for which the 50% growth inhibitory concentration (GI50) with HT-29 and in the assay on A549 was more than 22.3 µM in each case.
On to `C=C1CC[C@@H]2[C@](C)(CCC[C@]2(C)C(=O)O)[C@H]1CCC1=CCc2c(OC(C)=O)ccc(OC(C)=O)c2C1`, for which the GI50 with HT-29 was found to be 10.1 µM; in the assay on A549 it was 2.5 µM; in assay [1], 5 µM.
Consider `C=C1CC[C@@H]2[C@](C)(CCC[C@]2(C)C(=O)OC)[C@H]1CCC1=CCc2c(OC(C)=O)ccc(OC(C)=O)c2C1`, for which the GI50 with HT-29 was 1.38 µM; with A549, 0.51 µM; in assay [1], 0.68 µM.
As to `C=C1[C@H](O)C[C@@H]2[C@](C)(CCC[C@]2(C)C(=O)OC)[C@H]1CCc1ccc2c(OC(C)=O)ccc(OC(C)=O)c2c1`, the results for the GI50 in the assay with HT-29 and with A549 were 1 µM and 1.6 µM, respectively.
Take `COC(=O)[C@@]1(C)CCC[C@]2(C)C(CCc3ccc4c(OC)ccc(OC)c4c3)=C(OOC(C)(C)C)CC[C@@H]12`: the concentration for 50% growth inhibition (GI50) (in the assay on HT-29; with A549; in assay [1]) was more than 18.6 µM each time.
In the case of `C=C1C(=O)C[C@@H]2[C@](C)(CCC[C@]2(C)C(=O)OC)[C@H]1CCc1ccc2c(OCc3ccccc3)ccc(OCc3ccccc3)c2c1`, the GI50 with HT-29 came out at 8.1 µM; in the assay with A549, 14.8 µM.
In the case of `C=C1CC[C@H]2[C@@](C)(CCC[C@@]2(C)C(=O)OC)[C@@H]1CCc1ccc2c(c1)C(=O)c1cc(CC[C@H]3C(=C)CC[C@@H]4[C@]3(C)CCC[C@]4(C)C(=O)OC)ccc1C2=O`, the concentration for 50% growth inhibition (GI50) (with HT-29; with A549; in assay [1]) was more than 4.1 µM throughout.
Consider `C=C1CC[C@@H]2[C@](C)(CCC[C@]2(C)C(=O)OC)[C@]1(O)CCc1ccc2c(OCc3ccccc3)ccc(OCc3ccccc3)c2c1`, for which the figures for the GI50 (in the assay on HT-29; in the assay with A549; in assay [1]) were 12.4 µM, 12.4 µM and 9 µM, respectively.
For the compound `C=C1CC[C@@H]2[C@](C)(CCC[C@]2(C)C(=O)OC)[C@H]1CCc1ccc2c(c1)C(=O)C=CC2=O`, the GI50 (in the assay with HT-29; in the assay on A549; in assay [1]) was 0.2 µM in each case.
With `C=C1CC[C@@H]2[C@](C)(CCC[C@]2(C)C(=O)O)[C@H]1CCc1ccc2c(OC(C)=O)ccc(OC(C)=O)c2c1`, the GI50 (with HT-29; with A549; in assay [1]) was 0.24 µM in each case.
Take `C=C1CC[C@@H]2[C@](C)(CCC[C@]2(C)C(=O)OC)[C@H]1CCc1ccc2c(OC(C)=O)ccc(OC(C)=O)c2c1`: the GI50 worked out at 0.5 µM with HT-29, 0.12 µM in the assay on A549 and 0.12 µM in assay [1].
In the case of `C=C1C(=O)C[C@@H]2[C@](C)(CCC[C@]2(C)C(=O)OC)[C@H]1CCc1ccc2c(OC)ccc(OC)c2c1`, the 50% growth inhibitory concentration (GI50) was found to be 3.2 µM in the assay with HT-29 and 3.7 µM in the assay with A549.
`COC(=O)[C@@]1(C)CCC[C@]2(C)C(CCc3ccc4c(OC)ccc(OC)c4c3)=C(C)CC[C@@H]12`: the GI50 (in the assay on HT-29; in the assay on A549; in assay [1]) was more than 6.7 µM each time.
In the case of `COC(=O)[C@@]1(C)CCC[C@]2(C)C(CCc3ccc4c(OCc5ccccc5)ccc(OCc5ccccc5)c4c3)=C(C)CC[C@@H]12`, the GI50 was more than 16.6 µM in the assay on HT-29 and 15.2 µM with A549.
With `C=C1CC[C@@H]2[C@](C)(CCC[C@]2(C)C(=O)OC)[C@H]1CCc1ccc2c(OC)ccc(OC)c2c1`, the GI50 (in the assay on HT-29; with A549; in assay [1]) was more than 6.7 µM throughout.
Turning to `COC(=O)[C@@]1(C)CCC[C@]2(C)C(CCc3ccc4c(OC(C)=O)ccc(OC(C)=O)c4c3)=C(C)CC[C@@H]12`, the GI50 in the assay on HT-29 and with A549 was 0.24 µM each time.
Regarding `C=C1[C@H](O)C[C@@H]2[C@](C)(CCC[C@]2(C)C(=O)OC)[C@H]1CCc1ccc2c(OC)ccc(OC)c2c1`, the GI50 (with HT-29; in the assay with A549; in assay [1]) was more than 6.4 µM throughout.
Turning to `C=C1C(=O)C[C@@H]2[C@](C)(CCC[C@]2(C)C(=O)OC)[C@H]1CCc1ccc2c(OC(C)=O)ccc(OC(C)=O)c2c1`, the concentration for 50% growth inhibition (GI50) in the assay with HT-29 amounted to 4.4 µM; in the assay with A549, 2.3 µM.
With `COC(=O)[C@@]1(C)CCC[C@]2(C)C(CCc3ccc4c(OC(C)=O)ccc(OC(C)=O)c4c3)=C(C)[C@@H](O)C[C@@H]12`, the GI50 in the assay on HT-29 and in the assay on A549 was 4.8 µM each time.
Turning to `C=C1CC[C@@H]2[C@](C)(CCC[C@]2(C)C(=O)OC)[C@H]1CCc1ccc2c(OCc3ccccc3)ccc(OCc3ccccc3)c2c1`, the GI50 (with HT-29; with A549; in assay [1]) was more than 5 µM throughout.
Regarding `C=C1CC[C@@H]2[C@](C)(CCC[C@]2(C)C(=O)OCc2ccccc2)[C@H]1CCc1ccc2c(OCc3ccccc3)ccc(OCc3ccccc3)c2c1`, the GI50 worked out at 4.4 µM in the assay on HT-29 and 6.5 µM with A549.
Consider `C=C1[C@H](O)C[C@@H]2[C@](C)(CCC[C@]2(C)C(=O)OC)[C@H]1CCc1ccc2c(OCc3ccccc3)ccc(OCc3ccccc3)c2c1`, for which the GI50 (with HT-29; in the assay with A549; in assay [1]) was more than 4.9 µM in each case.
As to `COC(=O)[C@@]1(C)CCC[C@]2(C)C(CCc3ccc4c(OC(C)=O)ccc(OC(C)=O)c4c3)=C(C)C(=O)C[C@@H]12`, the concentration for 50% growth inhibition (GI50) with HT-29 and in the assay on A549 was 0.19 µM each time.
For `C=C1CC[C@@H]2[C@](C)(CCC[C@]2(C)C(=O)OC)[C@]1(O)CCc1ccc2c(OC)ccc(OC)c2c1`, the GI50 with HT-29 and with A549 was more than 21.5 µM throughout.
